MEKK3 PB1 HTS – modulators of MEKK3-MEK5 PB1 binding, primary screen, biochemical, wildtype MEKK3, multiplex bead flow cytometry, Alexa488-MEK5; Mitogen-activated protein kinase kinase kinase 3 (Homo sapiens), Q99759; binding response (% of control), % at 10 µM; bead-based flow cytometry, Alexa488-MEK5 binding to MEKK3; actives lie on both sides; 0 = blocked by unlabeled MEK5, 100 = vehicle; 1.4% of 290,000 active; AID 1529, 2009;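 active = binding response more than 3 SD above or below the average of its plate-row segment, actives on both sides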;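 also: Alexa488 bead fluorescence after subtracting the streptavidin-only scavenger bead signal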
MEKK2 mut-MEK5 – MEK5 binding signal on mutant MEKK2 PB1, primary screen, biochemical, multiplex bead flow cytometry, Alexa488-MEK5; Alexa488-MEK5 binding to MEKK2 mutant; percent response, % at 10 µM; 0.35% of 290,000 active; AID 1530, 2009; in the data active = percent response above about 24%, passing the limit was not always enough
MEKK2wt PB1 HTS – modulators of MEK5 binding to wildtype MEKK2, primary screen, biochemical, multiplex bead flow cytometry, Alexa488-MEK5 | Alexa488-MEK5 binding to MEKK2 WT; actives lie on both sides | 1.1% of 290,000 active | binding response (% of control), % at 10 µM; in the data active = binding response below about 67% or above about 130%
UBC13 inh – UBC13 polyubiquitin chain formation inhibitors, primary screen, biochemical, TR-FRET, uHTS; Ubiquitin-conjugating enzyme E2 N (Homo sapiens), P61088; 0.47% of 330,000 active; inhibition, % at 20 µM; in the data active = inhibition above about 45%, passing the limit was not always enough
Target sequence (P61088 whole entry, looked up): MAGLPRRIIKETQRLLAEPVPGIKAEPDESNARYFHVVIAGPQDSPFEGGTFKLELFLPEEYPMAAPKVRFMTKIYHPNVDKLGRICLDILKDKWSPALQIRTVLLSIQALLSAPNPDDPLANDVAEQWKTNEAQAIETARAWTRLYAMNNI
Apaf1 inhib – inhibitors of human Apaf-1 apoptosome, primary screen, biochemical, DEVD-Rh110 fluorescence, uHTS; reconstituted apoptosome caspase-3 activity; inhibition, % at 20 µM; 0.71% of 330,000 active; AID 489030, 2010; active = inhibition of at least 40% at 20 µM;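 also: plate controls were DMSO wells for no effect and DEVD-CHO caspase inhibitor wells for full effect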
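Material: biochemical Apaf-1 apoptosome reconstitution. Medium: Hepes buffer, pH 7.5. Also added: cytochrome c activation, bis-DEVD rhodamine 110 substrate. Timing: 30 min compound preincubation, 50 min activation, room temperature. Measured by: rhodamine 110 fluorescence at Ex 480/Em 540 nm.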
PREPL inhibitor – PREPL enzyme inhibitors, primary screen, biochemical, fluorescence polarization; recombinant PREPL, fluorescence polarization activity-based probe; Prolyl endopeptidase-like (Homo sapiens), Q4J6C6; AID 2751, 2010; inhibition, % at 5.96 µM; 0.68% of 320,000 active; in the data active = inhibition above about 43%;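 also: 0% = enzyme with DMSO and 100% = wells lacking enzyme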
MEKK2wt confirm – modulators of MEK5 binding to wildtype MEKK2, confirmation, biochemical, single concentration, multiplex bead flow cytometry; shares compounds with MEKK3 PB1 HTS; Alexa488-MEK5 binding to MEKK2 WT; actives lie on both sides; binding response (% of control), % at 10 µM; 2.4% of 5,900 active; AID 1892, 2009; in the data active = binding response below about 16% or above about 210%; inactive = in between
MEKK2mut-MEK5 – mutant MEKK2 PB1-MEK5 binding signal retest – biochemical, single concentration, multiplex bead flow cytometry, confirmation. Alexa488-MEK5 binding to MEKK2 mutant. shares compounds with MEKK3 PB1 HTS. percent response, % at 10 µM. AID 1893, 2009. 2% of 5,900 active; in the data active = percent response mostly above about 71%, no sharp cut-off; inactive = mostly below about 38%;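 also: higher means compound restores mutant binding toward wildtype level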
MEKK3-MEK5 inh – MEKK3 wild-type PB1 binding to MEK5, inhibitors, confirmation, biochemical, bead multiplex flow cytometry, single concentration, wildtype | shares compounds with MEKK3 PB1 HTS | 1.8% of 5,900 active | Alexa488-MEK5 binding to MEKK3; stronger effect = lower value | binding response (% of control), % at 10 µM;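 active = binding response below 72% of control, or above a set upper limit, though filed actives all read lower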;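 also: 100% = DMSO only wells and 0% = binding blocked by excess unlabeled MEK5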
Starred values were filed as active, the others as inactive; x = not tested or not shown; [ ] = remark or other dose. Sampled rows, rich in hits. Any-hit rate of the full collection: about 3.1%.

SMILES | MEKK3 PB1 HTS | MEKK2 mut-MEK5 | MEKK2wt PB1 HTS | UBC13 inh | Apaf1 inhib | PREPL inhibitor | MEKK2wt confirm | MEKK2mut-MEK5 | MEKK3-MEK5 inh
CCOC(=O)C1CCCN(C(=O)c2cc(CN3C(=O)c4ccccc4C3=O)ccc2OC)C1 (centres undefined) | x | x | x | -4 | 8 | 5 | x | x | x
OC(COC(c1ccc(Cl)cc1)c1ccc(Cl)cc1)CN1CCCC1 (centres undefined) | 105 | 14 | 140* | 20 | 15 | -30 | 126 | 20 | 102
Cc1cc(-c2n[nH]c(=S)n2/N=C/C=C/c2ccccc2)n[nH]1 | 153* | 0 | 105 | -9 | 12 | 12 | 103 | 10 | 105
CN(C)CCN(C)Cc1c2ccccc2c(CN(C)CCN(C)C)c2ccccc12 | 111 | 24* | 128 | 4 | 10 | 32 | 156 | 43 | 106
O=c1[nH]c2ccccc2nc1NCc1ccccc1 | 113 | 21 | 115 | 0 | 3 | 3 | x | x | x
S=C1NC[C@H](c2ccccc2)N1CC1CCCCC1 | 107 | 2 | 99 | -4 | 26 | 0 | x | x | x
CC(C)c1ccc(OCCCN2CCCC2)cc1 | 103 | 26* | 102 | 1 | -4 | -2 | 95 | -9 | 90
COc1cc(OC)c(CN2CCc3c([nH]c4ccccc34)C2)cc1Br | 103 | 30* | 122 | 10 | 17 | 20 | 128 | 15 | 107
O=S(=O)(Nc1nc2ccccc2nc1NCC1CCCO1)c1ccccc1 (centres undefined) | 53*[inhibitor] | -25 | 70 | -8 | -9 | -2 | 94 | -7 | 96
CCC(C)c1ccc(OCC(=O)Nc2ccc3[nH]c(=O)[nH]c3c2)cc1 (centres undefined) | 198* | 1 | 111 | -2 | 3 | -3 | 106 | 5 | 105
COc1ccc(-c2nnn(CC(=O)c3ccc4c(c3)OCCO4)n2)cc1OC | 123* | 6 | 103 | -6 | 20 | -1 | 106 | 5 | 104
O=C1CC(=C2c3ccccc3-c3ccccc32)C(=O)N1CCCCN1CCN(c2ccccc2)CC1 | 103 | 12 | 155* | -9 | 25 | 0 | 147 | 28 | 102
Cc1cc(N/N=C/c2ccccc2Br)nc2ccccc12 | 99 | 22 | 144* | 7 | 13 | 16 | 136 | 13 | 104
O=C(COC(=O)c1ccc(Br)o1)NCc1ccccc1Cl | x | x | x | -2 | 10 | 2 | x | x | x
CCn1c(N2CCN(S(=O)(=O)c3ccccc3C(F)(F)F)CC2)nc2ccccc21 | 2.0*[inhibitor] | -14 | 2.0*[inhibitor] | 15 | 15 | -2 | 103 | 2 | 101
COc1ccc(NC(=O)CSc2nnc(C)n2N)cc1S(=O)(=O)N1CCCCC1 | x | x | x | -4 | -7 | -2 | x | x | x
CCCCC(=O)NC(=S)Nc1cccc(NC(=O)c2ccccc2)c1 | 49*[inhibitor] | -15 | 61 | 0 | 13 | -4 | 96 | -6 | 99
O=C(CSc1ccc(S(=O)(=O)N2CCCCC2)cn1)Nc1ccccc1Br | x | x | x | 8 | 10 | 14 | x | x | x
CC/C(=N\Nc1ccccc1[N+](=O)[O-])c1ccc(O)cc1 | 96 | -12 | 93 | -80 | 11 | 6 | x | x | x
CC(C)N1C(=O)CC(Nc2cccc3cccc(N)c23)C1=O (centres undefined) | 100 | 7 | 100 | x | x | x | x | x | x
COCCN(CC1CCCN(C2Cc3ccccc3C2)C1)C(=O)CCC(N)=O (centres undefined) | 107 | 5 | 116 | 5 | -10 | -19 | x | x | x
COc1ccc(C)cc1-n1nnnc1SCC1CCCO1 (centres undefined) | 103 | 24* | 103 | 7 | -24 | 4 | 114 | 17 | 106
CCOc1ccc(NC(=O)c2ccc3c(SCC(=O)O)c4c(nc3c2)CCCC4)cc1 | 137* | 4 | 113 | -11 | 18 | 20 | 95 | -7 | 100
Cc1ccc2nc(/C(C#N)=C\c3ccc([N+](=O)[O-])o3)[nH]c2c1 | 70*[inhibitor] | -10 | 77 | -85 | 18 | 21 | 96 | -3 | 98
CCC(C)NCC(=O)Nc1ccc(-c2nc3cc(NC(=O)CNC(C)CC)ccc3o2)cc1 (centres undefined) | 114 | 34* | 160* | 24 | 16 | -11 | 156 | 29 | 108
SMILES | MEKK3 PB1 HTS | MEKK2 mut-MEK5 | MEKK2wt PB1 HTS | UBC13 inh | Apaf1 inhib | PREPL inhibitor | MEKK2wt confirm | MEKK2mut-MEK5 | MEKK3-MEK5 inh
CCOc1ccc(CC(=O)NNC(=O)/C=C/C(=O)O)cc1 | 101 | 6 | 99 | 3 | -25 | -8 | x | x | x
CCOC(=O)C(NC(=O)CCl)(Nc1sc(C)c(CC)c1C#N)C(F)(F)F (centres undefined) | 147* | 3 | 109 | 6 | 5 | 1 | 99 | 1 | 98
CC1CC1C(=O)OCC(=O)Nc1ccc(N=Nc2ccccc2)cc1 (centres undefined) | 136* | 5 | 107 | 3 | 11 | 14 | 99 | -3 | 95
CCCCNc1c(-c2ccc(OC)c(SC3CCCCC3)c2)nc2cnccn12 | x | x | x | 13 | 36 | 17 | x | x | x
Cc1ccc(OCc2cc(C(=O)N(C)Cc3cnn(-c4ccccc4C)c3)no2)cn1 | 103 | 1 | 102 | 1 | -18 | 4 | x | x | x
NS(=O)(=O)c1ccc(NC(=O)c2c(F)cccc2Cl)cc1 | 131* | 26 | 130 | -8 | 0 | 21 | 106 | -4 | 104
OC1(c2ccc3ccccc3c2)CCN(Cc2ccccc2)C1 (centres undefined) | 112 | 28* | 130 | 7 | -4 | -5 | 110 | 6 | 103
Cc1noc(C)c1CSCC(=O)Nc1nc2ccccc2s1 | 106 | 9 | 110 | 3 | 4 | 4 | x | x | x
